NPY Y2 blocker: NPY-Y2 (human) receptor antagonism. P49146. NPY-Y2 expressing cells, antagonist mode. inhibition, % at 2.7 µM. 0.99% of 140,000 active;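 also: 0% = vehicle with agonist challenge and 100% = reference antagonist with challenge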
Target sequence (P49146 whole entry, looked up): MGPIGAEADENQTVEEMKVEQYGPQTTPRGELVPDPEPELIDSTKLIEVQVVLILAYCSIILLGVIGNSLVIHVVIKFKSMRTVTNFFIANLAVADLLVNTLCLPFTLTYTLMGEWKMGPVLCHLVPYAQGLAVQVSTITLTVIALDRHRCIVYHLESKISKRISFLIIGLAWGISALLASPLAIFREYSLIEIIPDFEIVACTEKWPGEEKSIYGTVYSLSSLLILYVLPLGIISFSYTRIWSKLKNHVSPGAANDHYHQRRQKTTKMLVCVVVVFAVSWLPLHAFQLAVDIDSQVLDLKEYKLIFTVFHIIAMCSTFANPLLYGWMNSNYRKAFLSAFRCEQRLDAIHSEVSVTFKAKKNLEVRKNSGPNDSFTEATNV
NPY Y1 blocker: blocks the human neuropeptide Y Y1 receptor; P25929; HEK293-CNG Y1 cells, membrane potential fluorescence; NPY at EC95, then isoproterenol; inhibition, % at 3.6 µM; 1% of 200,000 active;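 active = inhibition above the campaign mean inhibition of all tested compounds plus 3 SD, cut at about 20% in these data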;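 also: 0% = DMSO wells given NPY plus isoproterenol and 100% = isoproterenol alone without NPY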
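Material: HEK293 Y1/CNG channel cell line | Also added: NPY (25 nM), isoproterenol (1 µM), Ro 20-1724 (25 µM) | Compound: One concentration, 3.6 µM, in 0.4% DMSO | Schedule: 3 h dye uptake, 1 h room-temperature compound, 45 min post-isoproterenol | Signal: Membrane-potential fluorescent dye readout | Read-out: % inhibition of NPY effect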
S1P4 ag: activates the human S1P4 receptor | O95977 | S1P4-expressing cell line, agonist reporter assay | activation, % at 4.98 µM | 0.35% of 220,000 active | AID 1509; in the data active = activation above about 11%;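 also: 0% = DMSO vehicle and 100% = reference agonist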
S1P4 antag: antagonists of human S1P4 receptor; AID 1510; O95977; inhibition, % at 4.98 µM; S1P4-expressing cells, antagonist mode, reporter read-out; 0.26% of 220,000 active; in the data active = inhibition above about 29%;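 also: 0% = wells stimulated with agonist and 100% = vehicle wells without agonist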
NPY1 pot ag: potentiators or agonists of human neuropeptide Y receptor Y1. activation, % at 3.6 µM. NPY-Y1 expressing cells, potentiator/agonist activation. 0.37% of 220,000 active. P25929; in the data active = activation above about 33%, passing the limit was not always enough;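 also: cells stimulated with NPY at EC10 then isoproterenol at EC100; 0% = low agonist plus stimulus and 100% = saturating agonist plus stimulus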
NPY-Y2 PAM-ag: potentiates or activates human NPY-Y2 receptor. cells expressing NPY-Y2, potentiator/agonist read-out. P49146. 0.45% of 220,000 active. activation, % at 3.6 µM; in the data active = activation above about 27%;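 also: cells stimulated with NPY near EC25 plus isoproterenol at EC100; 0% = vehicle plus submaximal agonist and 100% = vehicle plus saturating agonist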
NPY1 antag conf: confirmation of human neuropeptide Y receptor Y1 antagonists. HEK293-CNG NPY-Y1, membrane potential fluorescence, cAMP; NPY challenge against isoproterenol-raised cAMP. 21% of 1,200 active. inhibition, % at 3.6 µM. shares compounds with NPY Y1 blocker; in the data active = inhibition above about 20%;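 also: 0% = vehicle with agonist plus stimulus and 100% = stimulus alone without agonist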
NPY2 antag ctr: human NPY-Y2 antagonism in NPY-Y1 counter-screen. shares compounds with NPY Y1 blocker. HEK293 NPY-Y2 CNG membrane potential fluorescence; cells given NPY, then isoproterenol. inhibition, % at 3.6 µM. 28% of 1,200 active;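 also: 0% = DMSO with agonist challenge and 100% = reference antagonist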
An asterisk follows results filed as active; . = no result shown. Most compounds without a hit are left out; they make up all but 2.4% or so of the library. Rule as the data show it, unless noted: active = inhibition above about 17%; inactive = the rest.

SMILES	NPY Y2 blocker	NPY Y1 blocker	S1P4 ag	S1P4 antag	NPY1 pot ag	NPY-Y2 PAM-ag	NPY1 antag conf	NPY2 antag ctr
Cn1ccnc1C1CCCCN1Cc1nc(-c2ccc(Cl)cc2)no1 (configuration not stated)	.	43*	0	-8	-15	-26	13	9
COc1ccc(N2CCN(C(c3ccccc3OC)c3nnnn3C3CCCC3)CC2)cc1 (configuration not stated)	11	9	-1	13	11	0	.	.
COC(=O)c1cc2c(ccn2-c2ccc(F)cc2)n1Cc1ccc(OC(C)=O)cc1	2	-1	-2	6	-24	1	.	.
Clc1ccc(OCCOCCN2CCc3ccccc3C2)c(Cl)c1	10	25*	-2	-6	-28	-16	8	8
O=C(COc1ccccc1)Nc1ccccc1N1CCCCC1	11	11	1	-12	-61	-3	.	.
CCOC(=O)C1CCN(C(=O)CCS(=O)(=O)c2ccc3c(c2)CC(C)N3C(=O)CC)CC1 (configuration not stated)	.	37*	1	2	-6	12	3	3
CCO[C@H]1OC(C(=O)Nc2ccccc2)=C[C@@H](c2ccc(C(F)(F)F)cc2)[C@@H]1CCCO	.	-3	-1	6	8	4	.	.
O=S(=O)(Nc1ccc(C(F)(F)F)cn1)c1ccccc1	.	.	-1	25	16	-2	.	.
O=C(c1ccc2c(c1)OCO2)N(CC1CCCO1)C1(C(=O)NC2CCCC2)CCCCC1 (configuration not stated)	16	30*	2	-19	-2	1	13	8
O=C(c1cc(COc2ccc(F)cc2Cl)on1)N1CCc2ccccc2C1	.	31*	1	0	-39	-9	13	13
CC(=O)OCC1=C(C(=O)O)N2C(=O)C(NC(=O)CCn3nc(C(F)(F)F)c(Br)c3C3CC3)C2SC1 (configuration not stated)	.	1	0	2	11	5	.	.
Cc1ccsc1C(=O)C1CCCN(Cc2cc(F)ccc2-n2cccn2)C1 (configuration not stated)	.	30*	0	-1	-22	-34	8	12
COc1ccc(S(=O)(=O)n2[nH]c(=O)c(CCO)c2C)c([N+](=O)[O-])c1	.	-5	1	-20	4	-13	.	.
Cc1ccc(C(C(=O)Nc2ccc3c(c2)OCO3)N(C)C(=O)Cc2c[nH]c3ccccc23)cc1 (configuration not stated)	1	35*	0	-11	12	4	-1	-5
Cc1ccccc1-c1nnn(CC(=O)NCc2ccc3c(c2)OCO3)n1	14	22*	-2	4	-43	-10	8	9
COc1cc(C2C(C#N)=C(N)Oc3cc4c(cc32)OCO4)cc(OC)c1OC (configuration not stated)	.	22*	-4	18	-1	-26	5	13
CCN1CCN(c2nc(-c3ccccc3)nc3ccccc23)CC1	5	21*	-1	-19	-36	1	10	6
COc1cccc(C2=NOC(C(=O)NCc3ccccc3)C2)c1 (configuration not stated)	10	45*	1	-14	-30	-39	17	28*
O=C1C(NS(=O)(=O)c2cccs2)=C(N2CCOCC2)C(=O)c2ccccc21	.	.	-1	-4	3	-9	.	.
CN(C)S(=O)(=O)c1cccc(NC(=O)COC(=O)c2cc3ccccc3oc2=O)c1	.	.	0	-5	9	-19	.	.
COc1cccc(OCc2nc3ncc(Br)cc3[nH]2)c1	4	24*	2	4	-50	-23	4	15
O=C(c1ccco1)N(CCC(c1ccccc1)c1ccco1)Cc1ccc(F)cc1 (configuration not stated)	6	25*	-1	16	-21	-44	13	13
CC(C)CC(c1nnnn1C1CCCC1)N1CCN(c2ccccc2F)CC1 (configuration not stated)	14	27*	-1	-3	-10	-2	24*	12
Cc1ccccc1N1CCN(c2ncnc3c2cnn3Cc2ccc(Cl)cc2)CC1	7	29*	-1	-6	-37	-8	10	17*
Cc1[nH]n(-c2ccccc2)c(=O)c1/C=N/NC(=O)C(C)C	.	5	0	2	-4	7	.	.
CCOC(=O)c1c(NC(=O)CN2CCN(C)CC2)sc(C(=O)Nc2ccccc2)c1C	.	27*	-1	-3	-43	-23	14	13
